Experimental data from ChEMBL document CHEMBL1649455, “Antimicrobial susceptibility and mechanisms of resistance in Shigella and Salmonella isolates from children under five years of age with diarrhea in rural Mozambique” (2009).

Columns and labels:
Shigella flexneri [1] = test: Antimicrobial activity against Shigella flexneri assessed as resistant isolates by disk diffusion method; type: functional
Method in brief: (§1)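 Isolates came from rectal swabs of children under five seen at MDH between July 2001 and July 2003. There were 109 Shigella and 40 Salmonella. Swabs were cultured on MacConkey, Salmonella-Shigella and XLD agars. Identity was confirmed biochemically and by API-20E. Shigella serogroups were assigned by slide agglutination. Salmonella serotypes were assigned with somatic and flagellar antisera.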

Shigella sonnei [2] = test: Antimicrobial activity against Shigella sonnei assessed as resistant isolates by disk diffusion method; type: functional; method in brief: as §1
[3] = Antimicrobial activity against Salmonella enterica serovar Infantis assessed as resistant isolates by disk diffusion method; type: functional, Salmonella enterica subsp. enterica serovar Infantis; method in brief: as §1
Salmonella typhimurium = test: Antimicrobial activity against Salmonella enterica serovar Typhimurium assessed as resistant isolates by disk diffusion method; type: functional, Salmonella enterica subsp. enterica serovar Typhimurium; method in brief: as §1
[4] = Antimicrobial activity against Salmonella enterica serovar Virchow assessed as resistant isolates by disk diffusion method; type: functional, Salmonella enterica subsp. enterica serovar Virchow; method in brief: as §1
Salmonella enterica = test: Antimicrobial activity against Salmonella enterica clinical isolates assessed as resistant isolates by disk diffusion method; type: functional; method in brief: as §1
Shigella flexneri [5] = test: Antimicrobial activity against Shigella flexneri harboring oxa-1-like gene assessed as resistant isolates by disk diffusion method; type: functional
Method in brief: (§2)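 Resistance genes were sought by PCR in isolates fully resistant to the matching antibiotic. One colony was boiled 10 min in water to make template. PCR used […] each primer, 0.4 mM dNTPs and Taq, for 30 cycles of 94°C 1 min, primer-specific annealing 1 min and 72°C 1 min, then 72°C for 10 min. Products were run on 1.5% agarose gels with ethidium bromide.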

Shigella flexneri [6] = test: Antimicrobial activity against Shigella flexneri harboring oxa-2-like gene assessed as resistant isolates by disk diffusion method; type: functional; method in brief: as §2
Shigella flexneri [7] = test: Antimicrobial activity against Shigella flexneri harboring oxa-5-like gene assessed as resistant isolates by disk diffusion method; type: functional; method in brief: as §2
Shigella flexneri [8] = test: Antimicrobial activity against Shigella flexneri harboring tem-like gene assessed as resistant isolates by disk diffusion method; type: functional
Shigella flexneri [9] = test: Antimicrobial activity against Shigella flexneri harboring shv-like gene assessed as resistant isolates by disk diffusion method; type: functional
Shigella flexneri [10] = test: Antimicrobial activity against Shigella flexneri harboring carb-like gene assessed as resistant isolates by disk diffusion method; type: functional; method in brief: as §2
Salmonella sp. [11] = test: Antimicrobial activity against Salmonella spp. harboring oxa-1-like gene assessed as resistant isolates by disk diffusion method; type: functional; method in brief: as §2
Salmonella sp. [12] = test: Antimicrobial activity against Salmonella spp. harboring oxa-2-like gene assessed as resistant isolates by disk diffusion method; type: functional
Salmonella sp. [13] = test: Antimicrobial activity against Salmonella spp. harboring oxa-5-like gene assessed as resistant isolates by disk diffusion method; type: functional; method in brief: as §2
Salmonella sp. [14] = test: Antimicrobial activity against Salmonella spp. harboring tem-like gene assessed as resistant isolates by disk diffusion method; type: functional
Salmonella sp. [15] = test: Antimicrobial activity against Salmonella spp. harboring shv-like gene assessed as resistant isolates by disk diffusion method; type: functional; method in brief: as §2
Salmonella sp. [16] = test: Antimicrobial activity against Salmonella spp. harboring carb-like gene assessed as resistant isolates by disk diffusion method; type: functional; method in brief: as §2
Shigella flexneri [17] = test: Antimicrobial activity against Shigella flexneri harboring cmlA-like gene assessed as resistant isolates by disk diffusion method; type: functional
Shigella flexneri [18] = test: Antimicrobial activity against Shigella flexneri harboring floR-like gene assessed as resistant isolates by disk diffusion method; type: functional; method in brief: as §2
Shigella flexneri [19] = test: Antimicrobial activity against Shigella flexneri harboring CAT gene assessed as resistant isolates by disk diffusion method; type: functional
Salmonella sp. [20] = test: Antimicrobial activity against Salmonella spp. harboring cmlA-like gene assessed as resistant isolates by disk diffusion method; type: functional
Salmonella sp. [21] = test: Antimicrobial activity against Salmonella spp. harboring floR-like gene assessed as resistant isolates by disk diffusion method; type: functional
Salmonella sp. [22] = test: Antimicrobial activity against Salmonella spp. harboring CAT gene assessed as resistant isolates by disk diffusion method; type: functional
Shigella flexneri [23] = test: Antimicrobial activity against Shigella flexneri harboring tetA gene assessed as resistant isolates by disk diffusion method; type: functional
Shigella flexneri [24] = test: Antimicrobial activity against Shigella flexneri harboring tetB gene assessed as resistant isolates by disk diffusion method; type: functional
Shigella flexneri [25] = test: Antimicrobial activity against Shigella flexneri harboring tetG gene assessed as resistant isolates by disk diffusion method; type: functional; method in brief: as §2
Shigella sonnei [26] = test: Antimicrobial activity against Shigella sonnei harboring tetA gene assessed as resistant isolates by disk diffusion method; type: functional
Shigella sonnei [27] = test: Antimicrobial activity against Shigella sonnei harboring tetB gene assessed as resistant isolates by disk diffusion method; type: functional; method in brief: as §2
Shigella sonnei [28] = test: Antimicrobial activity against Shigella sonnei harboring tetG gene assessed as resistant isolates by disk diffusion method; type: functional; method in brief: as §2
Salmonella sp. [29] = test: Antimicrobial activity against Salmonella spp. harboring tetA gene assessed as resistant isolates by disk diffusion method; type: functional
Salmonella sp. [30] = test: Antimicrobial activity against Salmonella spp. harboring tetB gene assessed as resistant isolates by disk diffusion method; type: functional
Salmonella sp. [31] = test: Antimicrobial activity against Salmonella spp. harboring tetG gene assessed as resistant isolates by disk diffusion method; type: functional

CC1(C)S[C@@H]2[C@H](NC(=O)[C@H](N)c3ccccc3)C(=O)N2[C@H]1C(=O)O [AMPICILLIN]
Activity (Shigella flexneri [1]): 66% | Activity (Shigella sonnei [2]): 0% | Activity [3]: 0% | Activity (Salmonella typhimurium): 67% | Activity [4]: 0% | Activity (Salmonella enterica): 25% | Activity (Shigella flexneri [5]): 90% | Activity (Shigella flexneri [6]): 5% | Activity (Shigella flexneri [7]): 2% | Activity (Shigella flexneri [8]): 5% | Activity (Shigella flexneri [9]): 2% | Activity (Shigella flexneri [10]): 0% | Activity (Salmonella sp. [11]): 0% | Activity (Salmonella sp. [12]): 0% | Activity (Salmonella sp. [13]): 20% | Activity (Salmonella sp. [14]): 70% | Activity (Salmonella sp. [15]): 0% | Activity (Salmonella sp. [16]): 0%

O=C(N[C@H](CO)[C@H](O)c1ccc([N+](=O)[O-])cc1)C(Cl)Cl [CHLORAMPHENICOL]
Activity (Shigella flexneri [1]): 61% | Activity (Shigella sonnei [2]): 0% | Activity [3]: 0% | Activity (Salmonella typhimurium): 22% | Activity [4]: 0% | Activity (Salmonella enterica): 25% | Activity (Shigella flexneri [17]): 2% | Activity (Shigella flexneri [18]): 0% | Activity (Shigella flexneri [19]): 89% | Activity (Salmonella sp. [20]): 33% | Activity (Salmonella sp. [21]): 83% | Activity (Salmonella sp. [22]): 67%

CN(C)[C@@H]1C(O)=C(C(N)=O)C(=O)[C@@]2(O)C(O)=C3C(=O)c4c(O)cccc4[C@@](C)(O)[C@H]3C[C@@H]12 [TETRACYCLINE]
Activity (Shigella flexneri [1]): 64% | Activity (Shigella sonnei [2]): 93% | Activity [3]: 0% | Activity (Salmonella typhimurium): 0% | Activity [4]: 0% | Activity (Salmonella enterica): 25% | Activity (Shigella flexneri [23]): 2% | Activity (Shigella flexneri [24]): 98% | Activity (Shigella flexneri [25]): 22% | Activity (Shigella sonnei [26]): 71% | Activity (Shigella sonnei [27]): 0% | Activity (Shigella sonnei [28]): 36% | Activity (Salmonella sp. [29]): 33% | Activity (Salmonella sp. [30]): 0% | Activity (Salmonella sp. [31]): 0%
